# Rows were chosen to be rich in hits. Some 6.6% of all compounds tested hit in one or more screens of this group.
# PostGolgi ctrl: growth inhibition of yeast control strain, primary screen, counter-screen for post-Golgi transport modulator project; efflux-deficient yeast background strain, growth absorbance A615, 16 h; inhibition, % at 10 µM; 98,000 compounds, 5% hits
# E coli WT exp: growth inhibitors of wild-type E. coli, primary screen, strain BW25113, expanded library, OD600 | 98,000 compounds, 0.15% hits | OD600 absorbance | growth inhibition, % at 100 µM;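 active = growth inhibition above about 50% at one test dose, limit read from the data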;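 also: growth measured after 20 h incubation at 37 °C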
# Ecoli tolC: growth inhibitors of E. coli tolC mutant, primary screen, strain BW25113 ΔtolC::kan, 384-well; OD615; growth inhibition, % at 10 µM (by protocol); 65,000 compounds, 2.2% hits; AID 573, 2007;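 active = growth inhibition at or above a cutoff equal to the mean over every tested compound plus 3 SD, cut at about 60% in these data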;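 also: growth measured after 20 h incubation at 37 °C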
#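 Test system: E. coli BW25113 ΔtolC::kan bacteria | Medium: Kanamycin-containing LB broth (50 µg/mL) | Dosing: One dose of 10 µM final | Times: 20 h incubation with compound, 37 °C | Detection: Optical density read at 615 nm | Read-out basis: Percent growth inhibition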
# PostGolgi yeast: phenotypic screen on post-Golgi transport, primary screen | post-Golgi transport phenotypic cell assay | inhibition, % at 10 µM | 98,000 compounds, 0.9% hits | AID 739, 2007;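 also: yeast cells grown in 1536-well plates; yeast grown about 18 h at 30C before absorbance read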
# Her2 expr inh: inhibitors of Her2 protein expression, primary screen, SKBR-3 cells, AlphaScreen, 66K library. 65,000 compounds, 0.69% hits. AID 645, 2007. HER2 level % of control, % at 10 µM. SKBR-3 HER2 protein level, 18-24 h; stronger effect = lower value;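 active = HER2 level under 5% of the carrier-only control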;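 also: 100% = DMSO carrier and 0% = 500 nM PU-H71 HSP90 inhibitor; lower value means stronger loss of Her2 protein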
# Target sequence (P04626 whole entry, looked up): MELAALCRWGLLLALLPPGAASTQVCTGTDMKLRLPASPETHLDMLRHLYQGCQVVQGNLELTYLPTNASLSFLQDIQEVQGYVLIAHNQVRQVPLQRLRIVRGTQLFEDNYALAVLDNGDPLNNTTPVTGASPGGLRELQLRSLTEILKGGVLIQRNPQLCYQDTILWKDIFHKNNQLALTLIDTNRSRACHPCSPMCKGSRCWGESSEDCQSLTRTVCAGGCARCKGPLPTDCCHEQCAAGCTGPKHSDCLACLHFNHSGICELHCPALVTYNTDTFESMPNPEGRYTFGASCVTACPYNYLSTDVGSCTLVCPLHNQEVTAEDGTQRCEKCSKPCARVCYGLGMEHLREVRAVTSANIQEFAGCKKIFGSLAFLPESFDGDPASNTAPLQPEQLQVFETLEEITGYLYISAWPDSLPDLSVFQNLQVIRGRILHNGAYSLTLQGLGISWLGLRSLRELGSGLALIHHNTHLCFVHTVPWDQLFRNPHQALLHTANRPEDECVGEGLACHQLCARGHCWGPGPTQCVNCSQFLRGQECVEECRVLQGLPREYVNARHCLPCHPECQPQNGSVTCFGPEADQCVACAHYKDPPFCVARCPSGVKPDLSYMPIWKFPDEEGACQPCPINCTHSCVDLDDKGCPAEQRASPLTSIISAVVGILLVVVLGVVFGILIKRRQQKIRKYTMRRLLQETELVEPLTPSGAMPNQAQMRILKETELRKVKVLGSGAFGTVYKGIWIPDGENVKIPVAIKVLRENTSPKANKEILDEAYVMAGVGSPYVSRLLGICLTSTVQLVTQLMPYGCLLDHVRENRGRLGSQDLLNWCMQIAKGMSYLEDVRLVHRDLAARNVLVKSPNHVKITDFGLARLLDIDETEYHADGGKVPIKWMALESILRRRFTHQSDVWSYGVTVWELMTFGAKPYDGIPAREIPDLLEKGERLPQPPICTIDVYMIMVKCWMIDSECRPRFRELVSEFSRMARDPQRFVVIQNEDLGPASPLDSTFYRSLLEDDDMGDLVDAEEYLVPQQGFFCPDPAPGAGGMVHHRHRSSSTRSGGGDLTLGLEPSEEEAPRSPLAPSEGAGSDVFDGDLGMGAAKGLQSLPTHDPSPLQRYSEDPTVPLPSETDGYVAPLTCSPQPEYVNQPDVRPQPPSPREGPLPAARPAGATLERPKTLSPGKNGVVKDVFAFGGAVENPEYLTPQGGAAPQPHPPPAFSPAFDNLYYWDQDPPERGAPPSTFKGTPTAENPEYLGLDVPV
# Starred values were filed as active, the others as inactive; · = not tested or not shown. Rule as the data show it, unless noted: active = inhibition above about 30%; inactive = the rest.
SMILES,PostGolgi ctrl,E coli WT exp,Ecoli tolC,PostGolgi yeast,Her2 expr inh
O=C(NCCc1ccccc1)C1CCCN(S(=O)(=O)c2cccc3nsnc23)C1 (configuration not stated),·,·,0,·,81
CC1(C)CC(=O)c2sc(NC(=O)C3COc4ccccc4O3)nc2C1 (configuration not stated),38*,-3,·,-6,·
COC(=O)c1ccccc1NC(=O)c1sc(=S)n(C)c1N,36*,-2,3,-8,94
O=C(CCn1[nH]c(=O)c2ccccc2c1=O)OC1CCCCC1,5,0,16,-1,-24*
O=C(O)c1cccnc1SCCc1ccccc1,1,3,13,-4,·
CCn1c(Cc2ccccc2)nnc1SCC(=O)Nc1nc2ccccc2s1,-3,-20,2,-8,98
O=C(C1CCC(N2C(=O)C3CC=CCC3C2=O)CC1)N1CCCCC1 (configuration not stated),-2,-7,-8,-1,86
O=C(C1c2ccccc2Oc2ccccc21)N1CCN(c2ccc(Cl)cc2)CC1,37*,-24,·,-10,·
Cc1nnc(NC(=O)c2ccc(Br)cc2)s1,-2,-1,·,-1,·
CC(C)C(c1nnnn1C1CCCC1)N1CCCc2ccccc21 (configuration not stated),2,-13,74*,-3,106
CCOC(=O)c1c(N)sc(C(O)(C(F)(F)F)C(F)(F)F)c1-c1ccc(Cl)cc1,72*,1,·,-1,·
COc1ccc(Cl)cc1N(C)C(=O)CCc1nc(-c2ccc(C)cc2)no1,33*,-24,90*,-3,97
COc1ccc(O)c(C(=O)CC(=O)c2ccc(F)cc2)c1,35*,10,100*,33*,67
COc1ccccc1N1CCN(C(=O)CSc2nc3ccccc3o2)CC1,8,21,·,33*,·
CN(C)C(=O)N1CCC(C(=O)NCc2ccccc2)CC1,38*,3,-7,-8,138
Cn1nc(C(F)(F)F)c(C(=O)Nc2ccc(F)cc2F)c1Sc1ccc(Cl)cc1,-5,-4,·,14,·
C=CCNC(=O)C1CCN(S(=O)(=O)c2ccc(Br)cc2)CC1,3,-1,7,5,91
CCOc1cc(S(=O)(=O)NC2CCCC2)ccc1Cl,7,11,38,-2,94
CCC(C)(C)n1nnnc1C(c1cc2cc3c(cc2[nH]c1=O)OCO3)N1CCN(C)CC1 (configuration not stated),0,4,-17,30*,85
Cc1noc(C)c1S(=O)(=O)NCc1ccc2c(c1)OCO2,3,-2,-9,-1,116
CCOC(=O)c1cc(CC)sc1N,30*,15,-9,0,105
COc1ccc2c(c1)OCC1=C2CCC2(C)C(=O)CC=C12 (configuration not stated),4,-1,5,0,·
O=C(Nc1ncccc1Cl)C(Sc1ccccc1)c1ccccc1 (configuration not stated),22,-1,·,-25,·
CCOc1ccccc1NC(=O)CN(c1ccc(C)cc1)S(=O)(=O)c1c(C)noc1C,39*,-18,42,-2,78
Cc1ccccc1Oc1cccc(C(=O)/C(C#N)=C/N(C)C)c1,2,5,·,21,·
SMILES,PostGolgi ctrl,E coli WT exp,Ecoli tolC,PostGolgi yeast,Her2 expr inh
COc1ccc(NC(=O)/C(Cl)=C(/Cl)S(=O)(=O)Cc2ccc(C)cc2)cn1,84*,1,·,97*,·
Cc1cc(Cl)cc(C)c1OCCCCN1CCOCC1,-2,8,-10,35*,72
CCCCc1nc(NCCNC(=O)c2ccccc2)c(C#N)c2c1CSC(C)(C)C2,99*,-3,·,15,·
O=C(CN1CCOCC1)Nc1cccc(Br)c1,31*,5,-19,-4,85
Nc1nc(C2CC2)c(Sc2sc(N)nc2C2CC2)s1,7,22,42,3,67
COc1cc(CO)cc(Br)c1OCc1cccnc1,2,1,-10,-1,166
COC(=O)C1=NN(c2ccc(C)cc2)C2(S1)SC(C(C)=O)=C(C)N2c1ccccc1 (configuration not stated),19,-16,·,7,·
CCCCn1c(SCC(=O)N2CCN(c3ccccc3)CC2)nc2ccsc2c1=O,43*,-24,51,3,160
CCn1c(C)[n+](CCOCC[n+]2c(C)n(CC)c3cc(Cl)c(Cl)cc32)c2cc(Cl)c(Cl)cc21,4,-15,·,1,·
O=C1C2ON(c3ccc(Cl)cc3)C(c3ccco3)C2C(=O)N1c1ccccc1 (configuration not stated),6,-1,-26,-3,140
COc1ccc(-c2cc(C(=O)N3CCCc4ccccc43)no2)cc1OC,21,-12,39,9,81
COc1ccc(Cc2nnc3n2N=C(c2cc4ccccc4o2)CS3)cc1OC,·,·,-13,·,69
COc1cc(Cc2cnc(N)nc2N)cc(OC)c1OC,1,100*,97*,-3,87
CCOC(=O)c1sc(NC(=O)c2c(C)nn(Cc3ccccc3)c2C)cc1C,5,-12,71*,2,56
Cc1c(C#N)c(N=CN(C)C)c(C(=O)c2ccc(Br)cc2)n1-c1ccc(Cl)cc1,23,-17,·,-13,·
COc1cc(C)ccc1OCCOCCOc1ccccc1Br,42*,7,·,-1,·
O=C(Oc1cc(-c2ccccc2)no1)c1ccc(Cl)cc1,-9,-20,·,2,·
COC(=O)CCN(C(C)=O)c1ccc(N)cc1,40*,-8,-18,-7,103
Cn1c(C(C#N)C(=O)c2sc3ccccc3c2Cl)nc2ccccc21 (configuration not stated),79*,-29,49,4,77
O=C(c1cc2sccc2n1Cc1ccccc1)N1CCN(c2nc3ccccc3s2)CC1,41*,-19,·,9,·
COc1ccccc1-c1cc(C(F)(F)F)nc(S(=O)(=O)CCCC(=O)N2CCCCC2C)n1 (configuration not stated),62*,8,40,18,-17*
Cc1ccc(NC(=O)c2cccc3c2C(=O)N(C2CCCCC2)C3)cc1,44*,-2,·,10,·
CCOC(=O)c1ccc2c(c1)nc(COc1ccc(OC)cc1)n2CC,0,-9,·,-12,·
Cc1ccc(NC(=O)COc2ccc(/C(N)=N/O)cc2)cc1C,·,·,-9,·,95
Cc1noc(C)c1C(=O)OCC(=O)c1cc(C)n(Cc2ccccc2Cl)c1C,8,-10,55,-2,130
Cn1c(Cc2ccccc2)nnc1SCC(=O)N1CCOCC1,-5,-2,·,1,103
CC1CCCC/C1=N/Nc1ccc([N+](=O)[O-])cc1[N+](=O)[O-] (configuration not stated),36*,1,·,-3,·
O=C(CN1CCN(c2ccc(F)cc2)CC1)N1CCOCC1,17,0,-8,0,88
NS(=O)(=O)c1ccc(NC(=O)CSc2nnc(Cc3cccs3)n2-c2ccccc2)cc1,34*,-1,22,-8,34
